In data set [1] the test system is L. amazonensis promastigotes. Description: Susceptibility assay in promastigotes. It counts as cell-based, Leishmania amazonensis (MHOM/BR/77/LTB0016 strain). The settings on record: Leishmania amazonensis, 72 h, read-out: Promastigotes IC50 + SD.
Data set [2] is described as follows: Cytotoxicity in mouse peritoneal macrophages. Format: cell-based, BALB/c mice. The conditions noted are these: BALB/c, Macrophages CC50 + SD, resazurin. An outline of the steps: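 Peritoneal lavage cells from BALB/c mice, in RPMI + 10% heat-inactivated FBS, seeded at 3 × 10⁵ macrophages/mL, left to adhere 2 h at 33°C, 5% CO₂; non-adherent cells washed off with PBS. Test compound from 650 µM top, 8 serial 1:2.5 dilutions, quadruplicate, 48 h. Then 3 mM resazurin (stock), fluorescence after 4 h; CC50 by non-linear curve fit; at least three independent trials.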

The structures appear in SMILES notation.

For orientation: IC50 means the point on the concentration scale where inhibition reaches its midpoint. Broadly, the CC50 is the concentration giving 50% cytotoxicity. Regarding `C[C@@H]1[C@H](O)[C@@H](C)/C=C/C=C/C=C/C=C/C=C/C=C/C=C/[C@H](O[C@@H]2O[C@H](C)[C@@H](O)[C@H](N)[C@@H]2O)C[C@@H]2O[C@](O)(C[C@@H](O)C[C@@H](O)[C@H](O)CC[C@@H](O)C[C@@H](O)CC(=O)O[C@H]1C)C[C@H](O)[C@H]2C(=O)O` [Amphotericin B], in data set [1], the IC50 worked out at 30 ± 14 nM. Also, the half-maximal cytotoxic concentration (CC50) at 48 h in data set [2] came out at 5800 ± 500 nM.

The record behind these values is paper PMC10617274 (Therapeutic Advances in Infectious Disease, 2023).
